Measurements from ChEMBL document CHEMBL2057114, “Non-nucleoside inhibitors of the measles virus RNA-dependent RNA polymerase: synthesis, structure-activity relationships, and pharmacokinetics” (J Med Chem, 2012).
≈ marks a conversion by molar mass, not a printed value.

What was measured:
[1] = tested on: Measles morbillivirus; assay: Antiviral activity against Measles virus Alaska infected african green monkey Vero cells expressing human SLAM assessed as decrease in virus-induced cytopathic effect; assay type: functional, organism-based
[2] = Cmax in Sprague-Dawley rat at 10 mg/kg, po; assay type: ADME, organism-based; design: dose 10 mg/kg, route oral; settings: in vivo
Method in brief: (§1)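 Oral gavage at 10 and 50 mg/kg to Sprague-Dawley rats, given as a suspension in PEG200/0.5% methylcellulose (10/90), n = 4 per group. Plasma concentration was followed over time, and PK parameters were estimated by non-compartmental analysis.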

[3] = Half life in Sprague-Dawley rat at 10 mg/kg, po; assay type: ADME, organism-based; design: dose 10 mg/kg, route oral; settings: in vivo; method in brief: as §1
[4] = tested on: Measles morbillivirus; assay: Inhibition of Measles virus RdRp expressed in baby hamster BSR-T7/5 cells by firefly luciferase mini replicon assay; assay type: cell-based
Method in brief: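 BSR-T7/5 cells were transfected with plasmids encoding MeV L, N and P plus a firefly luciferase minigenome reporter, then incubated with a range of inhibitor concentrations or vehicle. Luciferase activity in cell lysates was read 36 h post-transfection relative to vehicle, and dose-response curves were built; three experiments.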

[5] = tested on: Measles morbillivirus; assay: Antiviral activity against Measles virus Alaska infected african green monkey Vero cells expressing human SLAM assessed as decrease in viral titer at EC50 of cytopathic inhibition; assay type: functional, organism-based
[6] = tested on: Rattus norvegicus; assay: Ratio of AUC for ERDRP-00519 to AUC for AS-136a in Sprague-Dawley rat at 10 to 50 mg/kg; assay type: ADME, organism-based; design: dose 10-50 mg/kg; settings: in vivo
[7] = Cmax in Sprague-Dawley rat at 50 mg/kg, po; assay type: ADME, organism-based; design: dose 50 mg/kg, route oral; settings: in vivo; method in brief: as §1
[8] = tested on: Vero; assay: Cytotoxicity against african green monkey Vero cells after 24 hrs by MTT assay; assay type: cell-based; settings: chlorocebus sabaeus
[9] = tested on: Rattus norvegicus; assay: Ratio of Cmax for ERDRP-00519 to Cmax for AS-136a in Sprague-Dawley rat at 10 to 50 mg/kg; assay type: ADME, organism-based; design: dose 10-50 mg/kg; settings: in vivo
[10] = Tmax in Sprague-Dawley rat at 10 mg/kg, po; assay type: ADME, organism-based; design: dose 10 mg/kg, route oral; settings: in vivo; method in brief: as §1
[11] = tested on: Caco-2; assay: Efflux ratio of permeability in human Caco2 cells; assay type: ADME, cell-based
Method in brief: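 Caco-2 bidirectional permeability assay, with efflux ratio calculated from the two transport directions.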

[12] = Half life in Sprague-Dawley rat at 50 mg/kg, po; assay type: ADME, organism-based; design: dose 50 mg/kg, route oral; settings: in vivo; method in brief: as §1
[13] = AUC (0 to t) in Sprague-Dawley rat at 10 mg/kg, po; assay type: ADME, organism-based; design: dose 10 mg/kg, route oral; settings: plasma; method in brief: as §1
[14] = Solubility of the compound at pH 7.4 by nephelometric analysis; assay type: physicochemical; settings: buffer
Method in brief: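 Aqueous solubility was measured by nephelometry in buffer at pH 7.4.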

[15] = Tmax in Sprague-Dawley rat at 50 mg/kg, po; assay type: ADME, organism-based; design: dose 50 mg/kg, route oral; settings: in vivo; method in brief: as §1
[16] = tested on: Rattus norvegicus; assay: Oral bioavailability in Sprague-Dawley rat at 10 mg/kg; assay type: ADME, organism-based; settings: in vivo
Method in brief: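 Rats were dosed 2 mg/kg i.v. and 10 mg/kg p.o., and oral bioavailability F was derived by comparing the two routes.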

[17] = AUC (0 to t) in Sprague-Dawley rat at 50 mg/kg, po; assay type: ADME, organism-based; design: dose 50 mg/kg, route oral; settings: plasma; method in brief: as §1
[18] = AUC (0 to infinity) in Sprague-Dawley rat at 10 mg/kg, po; assay type: ADME, organism-based; design: time infinity, dose 10 mg/kg, route oral; settings: plasma; method in brief: as §1
[19] = Metabolic stability of the compound in human liver S9 fractions assessed as compound remaining after 1 hr; assay type: ADME, subcellular, S9 fraction; settings: read-out: Stability
Method in brief: (§2)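 Compound incubated one hour in liver S9 fraction, with the percentage of parent compound remaining as the readout.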

[20] = AUC (0 to infinity) in Sprague-Dawley rat at 50 mg/kg, po; assay type: ADME, organism-based; design: time infinity, dose 50 mg/kg, route oral; settings: plasma; method in brief: as §1
[21] = Metabolic stability of the compound in mouse liver S9 fractions assessed as compound remaining after 1 hr; assay type: ADME, subcellular, S9 fraction; settings: read-out: Stability; method in brief: as §2

Structure (SMILES)	EC50 [1] [µM]	solubility kinetic [14] [µg/mL]	further results
CCOC(=O)CCC1CCCCN1S(=O)(=O)c1ccc(NC(=O)c2cc(C(F)(F)F)nn2C)cc1 (configuration not stated)	6.7		
Cn1nc(C(F)(F)F)cc1C(=O)Nc1ccc(S(=O)(=O)N2CCCC[C@H]2CCN2CCOCC2)cc1	2.5	60 (≈ 113 µM)	Cmax [2]: 195 ng/mL; half-life [3]: 132 min; inhibition [4]: Dose-dependent effect; EC50 [5]: 60 nM; Ratio [6]: 10; Cmax [7]: 823 ng/mL; CC50 [8]: > 75 µM; Ratio [9]: 10; Tmax [10]: 1.1 h; Ratio [11]: 2.6; half-life [12]: 390 min; AUC(0-t) [13]: 683 ng·h/mL; Tmax [15]: 1.5 h; F [16]: 39%; AUC(0-t) [17]: 3520 ng·h/mL; AUC(0-inf) [18]: 818 ng·h/mL; remaining at 1 h [19]: 24%; AUC(0-inf) [20]: 7860 ng·h/mL
CC(=O)NCC1CCCCN1S(=O)(=O)c1ccc(NC(=O)c2cc(C(F)(F)F)nn2C)cc1 (configuration not stated)	14		
COc1ccccc1S(=O)(=O)c1ccc(NC(=O)c2cc(C(F)(F)F)nn2C)cc1	3.1	< 15	CC50 [8]: > 75 µM
Cn1nc(C(F)(F)F)cc1C(=O)Nc1ccc(S(=O)(=O)c2ccccc2O)cc1	4.5	67 (≈ 158 µM)	
CCOC(=O)/C=C/C1CCCCN1S(=O)(=O)c1ccc(NC(=O)c2cc(C(F)(F)F)nn2C)cc1 (configuration not stated)	6.8		
Cn1nc(C(F)(F)F)cc1C(=O)Nc1ccc(S(=O)(=O)N2CCCCC2CCN2CCOCC2)cc1 (configuration not stated)	4.6	55 (≈ 104 µM)	
Cn1nc(C(F)(F)F)cc1C(=O)Nc1ccc(S(=O)(=O)N2CCCCC2CO)cc1 (configuration not stated)	2.8	61 (≈ 137 µM)	CC50 [8]: > 75 µM
Cn1nc(C(F)(F)F)cc1C(=O)Nc1ccc(S(=O)(=O)c2ccccc2CO)cc1	3.5	46 (≈ 105 µM)	CC50 [8]: > 75 µM
Cn1nc(C(F)(F)F)cc1C(=O)Nc1ccc(S(=O)(=O)N2CCCCC2CN=[N+]=[N-])cc1 (configuration not stated)	1.5		
Cn1nc(C(F)(F)F)cc1C(=O)Nc1ccc(S(=O)(=O)N2CCCCC2CCO)cc1 (configuration not stated)	2.7	62 (≈ 135 µM)	EC50 [5]: 100 nM; CC50 [8]: > 75 µM
COCOCC1CCCN(S(=O)(=O)c2ccc(NC(=O)c3cc(C(F)(F)F)nn3C)cc2)C1 (configuration not stated)	3.8		
Cn1nc(C(F)(F)F)cc1C(=O)Nc1ccc(S(=O)(=O)N2CCCCC2CN)cc1 (configuration not stated)	55		
Cn1nc(C(F)(F)F)cc1C(=O)Nc1ccc(S(=O)(=O)N2CCCCC2CN2CCOCC2)cc1 (configuration not stated)	9.3		
Cn1nc(C(F)(F)F)cc1C(=O)Nc1ccc(S(=O)(=O)N2CCCCC2COCCO)cc1 (configuration not stated)	8.3		
CCOC(=O)COCC1CCCCN1S(=O)(=O)c1ccc(NC(=O)c2cc(C(F)(F)F)nn2C)cc1 (configuration not stated)	25		
Cn1nc(C(F)(F)F)cc1C(=O)Nc1ccc(S(=O)(=O)N2CCCC[C@@H]2CCO)cc1	8.3		
COCOCC1CCCCN1S(=O)(=O)c1ccc(NC(=O)c2cc(C(F)(F)F)nn2C)cc1 (configuration not stated)	1.5		
Cn1nc(C(F)(F)F)cc1C(=O)Nc1ccc(S(=O)(=O)N2CCCCC2CCCO)cc1 (configuration not stated)	2.7		
Cn1nc(C(F)(F)F)cc1C(=O)Nc1ccc(S(=O)(=O)N2CCCCC2/C=C/CO)cc1 (configuration not stated)	3.7		
CN(C)CC1CCCCN1S(=O)(=O)c1ccc(NC(=O)c2cc(C(F)(F)F)nn2C)cc1 (configuration not stated)	> 150		
C=Cc1ccccc1S(=O)(=O)c1ccc(NC(=O)c2cc(C(F)(F)F)nn2C)cc1	> 50		
CC(=O)Oc1ccccc1S(=O)(=O)c1ccc(NC(=O)c2cc(C(F)(F)F)nn2C)cc1	4.5		
Cn1nc(C(F)(F)F)cc1C(=O)Nc1ccc(S(=O)(=O)N2CCCC[C@H]2CCO)cc1	3.1		
Cn1nc(C(F)(F)F)cc1C(=O)Nc1ccc(S(=O)(=O)c2ccccc2)cc1	2.8	22 (≈ 53.7 µM)	EC50 [5]: 90 nM; CC50 [8]: > 75 µM
COCOCC1CCN(S(=O)(=O)c2ccc(NC(=O)c3cc(C(F)(F)F)nn3C)cc2)CC1	16		
Cn1nc(C(F)(F)F)cc1C(=O)Nc1ccc(S(=O)(=O)c2ccccc2CN2CCOCC2)cc1	> 75		
Cn1nc(C(F)(F)F)cc1C(=O)Nc1ccc(S(=O)(=O)N2CCCCC2)cc1	2	< 15	inhibition [4]: Dose-dependent effect; CC50 [8]: > 75 µM; remaining at 1 h [21]: 79%; Ratio [11]: 1.1; remaining at 1 h [19]: 69%
